{"source": "ChEMBL document CHEMBL3272120", "about": "“2,5,5-Trimethylthiazolidine-4-carboxylic acid, a D(-)-penicillamine-directed pseudometabolite of ethanol. Detoxication mechanism for acetaldehyde” (1978)", "key": {"[1]": {"test_system": "Rattus norvegicus", "assay": "Detoxification of acetaldehyde in aldehyde dehydrogenase inhibitor disuifiram/ethanol-treated rat assessed as reduction of blood acetaldehyde level at 8 mmol/kg, ip administered 1 hr prior to ethanol treatment measured after 1 hr by head space gas chromatographic analysis"}, "[2]": {"test_system": "Rattus norvegicus", "assay": "(§1) Detoxification of acetaldehyde in ethanol-1-[14C]-treated Sprague-Dawley rat assessed as [14C]-3-acetyl-2-methylthiazolidine-4-carboxylic acid in urine by measuring administered dose of ethanol-1-[14C] at 10 mmol/kg, ip administered 1 hr prior to 65 mmol/kg ethanol-1-[14C] treatment measured for 24 hrs by inverse isotope dilution method in presence of Ac2O relative to control", "format": "functional", "procedure,_shortened": "(§2)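 Male Sprague-Dawley rats (190–280 g), given the test agent 1 h before ethanol-1-14C (65 mmol/kg, 200 mg/mL in isotonic saline, 0.8–1.4 μCi/rat), or at the same time as it for the simultaneous-dosing lines. Held in metabolism cages for 24 h. Urine plus washings were filtered and 400 mg unlabeled carrier added. The mix was acetylated with Ac2O, purified by preparative TLC and recrystallized from EtOAc to constant specific activity. Radioactivity was then scintillation counted.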"}, "[3]": {"test_system": "Rattus norvegicus", "assay": "as §1, with “aldehyde dehydrogenase inhibitor disuifiram/ethanol-1-[14C]-treated” for “ethanol-1-[14C]-treated”, “acid excretion” for “acid”, “8.3” for “10”", "format": "functional", "set-up": "scale not given: the % may be the effect or the level left", "procedure,_shortened": "as §2"}, "[4]": {"test_system": "Rattus norvegicus", "assay": "(§3) Detoxification of acetaldehyde in ethanol-1-[14C]-treated Sprague-Dawley rat assessed as [14C]-3-acetyl-2,5,5-trimethylthiazolidine-4-carboxylic acid excretion in urine by measuring administered dose of ethanol-1-[14C] at 8 mmol/kg, po administered with 65 mmol/kg ethanol-1-[14C] measured for 24 hrs by inverse isotope dilution method in presence of Ac2O relative to control", "format": "functional", "procedure,_shortened": "as §2"}, "[5]": {"test_system": "Rattus norvegicus", "assay": "as §3, with “8.1” for “8”", "format": "functional", "procedure,_shortened": "as §2"}, "[6]": {"test_system": "Rattus norvegicus", "assay": "as §1, with “[14C]-3-acetyl-2,5,5-trimethylthiazolidine-4-carboxylic” for “[14C]-3-acetyl-2-methylthiazolidine-4-carboxylic”, “acid excretion” for “acid”, “8.1” for “10”, “po” for “ip”", "format": "functional", "procedure,_shortened": "as §2"}, "[7]": {"test_system": "Rattus norvegicus", "assay": "as §1, with “[14C]-3-acetyl-2,5,5-trimethylthiazolidine-4-carboxylic” for “[14C]-3-acetyl-2-methylthiazolidine-4-carboxylic”, “acid excretion” for “acid”, “8.1” for “10”", "format": "functional", "procedure,_shortened": "as §2"}, "[8]": {"test_system": "Rattus norvegicus", "assay": "(§4) Detoxification of acetaldehyde in aldehyde dehydrogenase inhibitor disuifiram/ethanol-1-[14C]-treated Sprague-Dawley rat assessed as [14C]-3-acetyl-2,5,5-trimethylthiazolidine-4-carboxylic acid excretion in urine by measuring administered dose of ethanol-1-[14C] at 8.1 mmol/kg, po administered 1 hr prior to 65 mmol/kg ethanol-1-[14C] treatment measured for 24 hrs by inverse isotope dilution method in presence of Ac2O relative to control", "format": "functional", "set-up": "scale not given: the % may be the effect or the level left", "procedure,_shortened": "as §2"}, "[9]": {"test_system": "Rattus norvegicus", "assay": "as §4, with “2” for “8.1”, “ip” for “po”, “first dose at 0.25 hrs” for “1 hr”, “43.5” for “65”, “treatment followed by 4 doses of compound at 0.75 hrs, 3 hrs, 5 hrs, 7 hrs” for “treatment”", "format": "functional", "set-up": "scale not given: the % may be the effect or the level left"}, "[10]": {"test_system": "Rattus norvegicus", "assay": "as §4, with “pargyline/ethanol-1-[14C]-treated” for “disuifiram/ethanol-1-[14C]-treated”, “ip” for “po”", "format": "functional", "set-up": "scale not given: the % may be the effect or the level left", "procedure,_shortened": "as §2"}, "[11]": {"test_system": "Rattus norvegicus", "assay": "as §4, with “pyrogallol/ethanol-1-[14C]-treated” for “disuifiram/ethanol-1-[14C]-treated”, “ip” for “po”", "format": "functional", "set-up": "scale not given: the % may be the effect or the level left", "procedure,_shortened": "as §2"}, "[12]": {"test_system": "Rattus norvegicus", "assay": "as §1, with “acid excretion” for “acid”, “7.4” for “10”, “po” for “ip”", "format": "functional", "procedure,_shortened": "as §2"}}, "note": "Active and inactive are the calls of the source. No cut-off for these calls is given here."}
{"molecule": "NC(CCSSCCC(N)C(=O)O)C(=O)O", "note": "(racemic)", "values": [{"measurement": "Activity", "setting": "[1]", "value": "inactive"}]}
{"molecule": "N[C@@H](CS)C(=O)O", "note": "(stereo in doubt; 2)", "values": [{"measurement": "Activity", "setting": "[1]", "value": "inactive"}]}
{"molecule": "N[C@@H](CS)C(=O)O", "note": "(stereo in doubt; 2) [CYSTEINE]", "values": [{"measurement": "Activity", "setting": "[2]", "value": 0, "unit": "%"}, {"measurement": "Activity", "setting": "[3]", "value": 0, "unit": "%"}]}
{"molecule": "CC(=O)NC(C(=O)O)C(C)(C)S", "note": "(centres undefined) [N-ACETYL PENICILLAMINE]", "values": [{"measurement": "Activity", "setting": "[4]", "value": 0, "unit": "%"}, {"measurement": "Activity", "setting": "[1]", "value": "inactive"}]}
{"molecule": "N[C@@H](CS)C(=O)O", "note": "(stereo in doubt)", "values": [{"measurement": "Activity", "setting": "[1]", "value": "inactive"}]}
{"molecule": "CC(C)(S)[C@@H](N)C(=O)O", "note": "[PENICILLAMINE]", "values": [{"measurement": "Activity", "setting": "[5]", "value": 0.4, "unit": "%"}, {"measurement": "Activity", "setting": "[6]", "value": 1.2, "unit": "%"}, {"measurement": "Activity", "setting": "[7]", "value": 0.5, "unit": "%"}, {"measurement": "Activity", "setting": "[8]", "value": 2.7, "unit": "%"}, {"measurement": "Activity", "setting": "[9]", "value": 7.6, "unit": "%"}, {"measurement": "Activity", "setting": "[10]", "value": 3.3, "unit": "%"}, {"measurement": "Activity", "setting": "[11]", "value": 1.1, "unit": "%"}, {"measurement": "Activity", "setting": "[1]", "value": "Active"}]}
{"molecule": "NC(CCS)C(=O)O", "note": "(racemic)", "values": [{"measurement": "Activity", "setting": "[1]", "value": "inactive"}]}
{"molecule": "NC1CCSC1=O", "note": "(racemic)", "values": [{"measurement": "Activity", "setting": "[1]", "value": "inactive"}]}
{"molecule": "CC(=O)N[C@@H](CS)C(=O)O", "note": "[ACETYLCYSTEINE]", "values": [{"measurement": "Activity", "setting": "[12]", "value": 0, "unit": "%"}, {"measurement": "Activity", "setting": "[1]", "value": "inactive"}]}
